Test [1] has as its system HeLa. Conditions: read-out: IC50 in HeLa cells, previously published value; cited from earlier work.
Test [2] deals with chymotrypsin-like subunit. As to conditions: cited from earlier work.
In test [3] the target is β5 catalytic subunit (chymotrypsin-like activity) (Homo sapiens, UniProt P20618+P28074). Put plainly: Proteasome-Glo cell-based chymotrypsin-like. Conditions: CT-L; for fold increase in inhibitory activity than compounds with unsubstituted phenyl: vs 30, 29 and BSc2189.
In test [4] the test system is HeLa. Put plainly: MTS cytotoxicity assay, HeLa. The format is cell-based. Conditions: Homo sapiens, 72 h, read-out: Cytotoxicity IC50 ± SEM, Hela, MTS, 72 h. The procedure, abridged:
(§1)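 HeLa, MGC-803 and SW480 cells were maintained in DMEM with 10% FBS at 37 °C and 5% CO2. Each line was plated at 5∗10^3 cells/well in 100 μL and treated with test compound for 72 h. MTS solution was added and incubated 3 more h at 37 °C, then absorbance was measured at 490 nm. Assays were run in triplicate with triplicate wells; IC50 was obtained by curve fitting.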
Background: Tetrazolium assays rely on reduction of a dye to a coloured formazan, in cell work by metabolically active cells.

In another test the test system is THP-1. Put plainly: MTS cytotoxicity assay, THP-1. The format is cell-based. Conditions: Homo sapiens, THP-1, 72 h, read-out: Cytotoxicity IC50 ± SEM, THP-1. The procedure, abridged:
(§2)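 RPMI8226, THP-1 and Ramos cells were grown in RPMI 1640 with 10% FBS at 37 °C and 5% CO2. Cells were seeded in 100 μL at 1∗104/well (RPMI8226) or 5∗104/well (THP-1, Ramos) and exposed to test compound for 72 h. MTS was then added for 3 h at 37 °C, and OD was read at 490 nm. Triplicate experiments, triplicate wells each; IC50 from curve fitting.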

Another test deals with MGC-803. Put plainly: MTS cytotoxicity assay, MGC-803. The format is cell-based. As to conditions: Homo sapiens, MGC-803, 72 h, read-out: Cytotoxicity IC50 ± SEM, MGC-803. The procedure, abridged:
as §1

For the next test, the system named is Ramos (RA 1). Put plainly: MTS cytotoxicity assay, Ramos. The format is cell-based. As to conditions: Homo sapiens, 72 h, read-out: Cytotoxicity IC50 ± SEM, Ramos (RA 1). The procedure, abridged:
as §2

Another test has as its system SW480. Put plainly: MTS cytotoxicity assay, SW480. As to conditions: Homo sapiens, SW480, 72 h, read-out: Cytotoxicity IC50 ± SEM, SW480. The format is cell-based. A digest of the protocol: as §1
A further test has as its system RPMI8226. Put plainly: MTS cytotoxicity assay, RPMI8226. As to conditions: Homo sapiens, RPMI-8226, 72 h, read-out: Cytotoxicity IC50 ± SEM, RPMI8226. The format is cell-based. The procedure, abridged:
as §2

Like-named read-outs stand apart in the source and are kept apart here.

One may read the IC50 as the midpoint of a concentration-inhibition curve. Consider `CC(C)C[C@H](NC(=O)OCc1ccccc1)C(=O)N[C@@H](CC(C)C)C(=O)N[C@@H](CC(C)C)C(=O)C(=O)Nc1ccccc1` [BSc2189], for which, in the test with HeLa [1], the IC50 was 254 nM.

With `Cc1ccc(NC(=O)C(=O)C(CC(C)C)NC(=O)C(CC(C)C)NC(=O)C(CC(C)C)NC(=O)OCc2ccccc2)c(C)c1` (stereo not drawn) [BSc4999], in test [2], the “fold more potent than BSc2189” value is “about 2 fold”.

For the compound `CC(C)C[C@H](NC(=O)[C@H](Cc1ccccc1)NC(=O)[C@H](CC1CCCCC1)NC(=O)OCc1ccccc1)C(=O)C(=O)Nc1ccccc1` [Compound 31, ((2S)-3-cyclohexyl-1-(((2S)-1-((5-methyl-1,2-dioxo-1-(phenylamino)hexan-3-yl)amino)-1-oxo-3-phenylpropan-2-yl)amino)-1-oxopropan-2-yl)carbamic acid benzyl ester], the “fold increase in potency relative to analog 28” value in test [3] (vs 28 with Ala at P3) turned out to be 3 fold. Also, in test [3] (vs 30 with Leu at P3), the “fold reduced activity compared with 30” value is on record as approximately 3 fold.

Consider `CC(=O)c1cccc(NC(=O)C(=O)[C@H](CC(C)C)NC(=O)[C@H](Cc2ccccc2)NC(=O)[C@H](CC(C)C)NC(=O)OCc2ccccc2)c1` [Compound 34, ((S)-1-(((S)-1-(((S)-1-((3-acetylphenyl)amino)-5-methyl-1,2-dioxohexan-3-yl)amino)-1-oxo-3-phenylpropan-2-yl)amino)-4-methyl-1-oxopentan-2-yl)carbamic acid benzyl ester], for which the “fold increase in inhibitory activity than compounds with unsubstituted phenyl” value in test [3] is reported as 1.5–4 fold.

Take `CC(=O)c1cccc(NC(=O)C(=O)[C@H](CC(C)C)NC(=O)[C@H](Cc2c[nH]c3ccccc23)NC(=O)[C@H](CC(C)C)NC(=O)OCc2ccccc2)c1` [Compound 35, ((S)-1-(((S)-1-(((S)-1-((3-acetylphenyl)amino)-5-methyl-1,2-dioxohexan-3-yl)amino)-3-(1H-indol-3-yl)-1-oxopropan-2-yl)amino)-4-methyl-1-oxopentan-2-yl)carbamic acid benzyl ester]: in test [3], the “fold increase in inhibitory activity than compounds with unsubstituted phenyl” value is given as 1.5–4 fold.

As to `CC(C)C[C@H](NC(=O)OCc1ccccc1)C(=O)N[C@@H](Cc1c[nH]c2ccccc12)C(=O)N[C@@H](CC(C)C)C(=O)C(=O)Nc1cccc(S(C)(=O)=O)c1` [Compound 36, ((S)-1-(((S)-3-(1H-indol-3-yl)-1-(((S)-5-methyl-1-((3-(methylsulfonyl)phenyl)amino)-1,2-dioxohexan-3-yl)amino)-1-oxopropan-2-yl)amino)-4-methyl-1-oxopentan-2-yl)carbamic acid benzyl ester], the “fold increase in inhibitory activity than compounds with unsubstituted phenyl” value in test [3] is 1.5–4 fold.

With `CC(C)C[C@H](NC(=O)OCc1ccccc1)C(=O)N[C@@H](Cc1c[nH]c2ccccc12)C(=O)N[C@@H](CC(C)C)C(=O)C(=O)Nc1cccc2ccccc12` [Compound 37, ((S)-1-(((S)-3-(1H-indol-3-yl)-1-(((S)-5-methyl-1-(naphthalen-1-ylamino)-1,2-dioxohexan-3-yl)amino)-1-oxopropan-2-yl)amino)-4-methyl-1-oxopentan-2-yl) carbamic acid benzyl ester], in test [3] (1-naphthyl vs unsubstituted phenyl head group), the “fold decrease in inhibitory potency over 29” value turned out to be 2 fold.

`CC(=O)c1cccc(NC(=O)C(=O)[C@H](CC(C)C)NC(=O)[C@H](CC(C)C)NC(=O)[C@H](CC(C)C)NC(=O)OCc2ccccc2)c1` [Compound 38, ((S)-1-(((S)-1-(((S)-1-((3-acetylphenyl)amino)-5-methyl-1,2-dioxohexan-3-yl)amino)-4-methyl-1-oxopentan-2-yl)amino)-4-methyl-1-oxopentan-2-yl) carbamic acid benzyl ester]: the “fold increase in inhibitory activity than compounds with unsubstituted phenyl” value in test [3] is on record as 1.5–4 fold.

In the case of `CC(C)C[C@H](NC(=O)OCc1ccccc1)C(=O)N[C@@H](CC(C)C)C(=O)N[C@@H](CC(C)C)C(=O)C(=O)Nc1ccccc1-c1ccccc1` [Compound 41, ((S)-1-(((S)-1-(((S)-1-([1,1′-biphenyl]-2-ylamino)-5-methyl-1,2-dioxohexan-3-yl)amino)-4-methyl-1-oxopentan-2-yl)amino)-4-methyl-1-oxopentan-2-yl)carbamic acid benzyl ester], the “fold reduced inhibitory activity” value in [3] (phenyl in ortho position of head group phenyl) was “up to 150 fold”.

Consider `CC(=O)c1ccc(-c2ccc(C(=O)N[C@@H](CC(C)C)C(=O)N[C@@H](CC(C)C)C(=O)N[C@@H](CC(C)C)C(=O)C(=O)Nc3cccc(C(C)=O)c3)o2)cc1` [Compound 46, 5-(4-acetylphenyl)-N-((S)-1-(((S)-1-(((S)-1-((3-acetylphenyl)amino)-5-methyl-1,2-dioxohexan-3-yl)amino)-4-methyl-1-oxopentan-2-yl)amino)-4-methyl-1-oxopentan-2-yl)furan-2-carboxamide], for which the IC50 came out at 260 ± 4.34 nM in the test on HeLa [4]; 94.4 ± 1.45 nM in the test on THP-1; 79 ± 12.6 nM in the test with MGC-803; 26.13 ± 0.18 nM in the test with Ramos (RA 1); 79.3 ± 1.87 nM in the test with SW480; 38.1 ± 1.19 nM with RPMI8226.

`COc1cccc(NC(=O)C(=O)[C@H](CC(C)C)NC(=O)[C@H](CC(C)C)NC(=O)[C@H](CC(C)C)NC(=O)c2ccc(-c3ccc(C(C)=O)cc3)o2)c1` [Compound 47, N-((S)-1-(((S)-1-(((S)-1-((3-methoxyphenyl)amino)-5-methyl-1,2-dioxohexan-3-yl)amino)-4-methyl-1-oxopentan-2-yl)amino)-4-methyl-1-oxopentan-2-yl)5-(4-acetylphenyl)-furan-2-carboxamide]: the IC50 with HeLa [4] was determined as 239 ± 3.28 nM; in the test on THP-1, 97.9 ± 2.79 nM; in the test with MGC-803, 85.4 ± 6.73 nM; in the test on Ramos (RA 1), 38.3 ± 3.04 nM; in the test on SW480, 74.5 ± 3.13 nM; in the test with RPMI8226, 43.4 ± 1.04 nM.

Take `COc1ccc(C[C@H](NC(=O)[C@H](C)NC(=O)CN2CCOCC2)C(=O)N[C@@H](Cc2ccccc2)C(=O)[C@@]2(C)CO2)cc1` [ONX-0914, reference compound]: the results for the IC50 in the test with HeLa [4] and in the test on THP-1 were 590 nM and 202 nM, respectively.

(Values after article PMC7873610 (European Journal of Medicinal Chemistry, 2021).)
